Calls of active or inactive are those of the source. No cut-off for these calls is given here.

Target in one test: not listed separately
Description: Inhibition of soybean lipoxygenase assessed as conversion of sodium linoleate to 13-hydroperoxylinoleate. Also on record: species or system Glycine max.
Details: not given
An outline of the steps: (§1)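 Soybean lipoxygenase solution (1/9×10^-4 w/v in saline) incubated at room temperature with sodium linoleate and compound in DMSO. Conversion to 13-hydroperoxylinoleate recorded at 234 nm and compared with a standard inhibitor. At least triplicate.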
One may read the IC50 as the concentration needed to halve the response being measured. Consider `COc1ccc(NC(=O)c2cn(C(=O)/C=C/C(=O)O)c3ccccc23)c(OC)c1`, for which the IC50 came out at 35 µM.

In the case of `COc1ccc(NC(=O)c2cn(C(=O)/C=C/C(=O)OC(C)(C)C)c3ccccc23)c(OC)c1`, the concentration for half-maximal inhibition (IC50) amounted to 100 µM.

Take `O=C(O)/C=C/c1cn(C(=O)/C=C/c2ccc3c(c2)OCO3)c2ccccc12`: the IC50 amounted to 65 µM.

On to `O=C(O)/C=C/C(=O)n1cc(C(=O)Nc2ccccc2)c2ccccc21`, for which the IC50 worked out at 52.4 µM.

Consider `COc1cc(OC)c(C2CC(=O)n3c2c(/C=C/C(=O)O)c2ccccc23)cc1OC` (stereo not given), for which the IC50 is 45.2 µM.

`O=C(O)/C=C/c1ccc(O)c(O)c1` [CAFFEIC ACID]: the IC50 turned out to be 600 µM.

On to `CC(C)(C)OC(=O)/C=C/c1cn(C(=O)/C=C/c2ccc3c(c2)OCO3)c2ccccc12`, for which the half-maximal inhibitory concentration (IC50) came to 82.5 µM.

A further test concerns Glycine max. The test can be described thus: Inhibition of soybean lipoxygenase assessed as conversion of sodium linoleate to 13-hydroperoxylinoleate at 50 uM.
Details: not given
An outline of the steps: as §1
As usually defined, the inhibition is how much of the control response was suppressed. For the molecule `COc1cc(OC)c(OC)cc1/C=C/C(=O)n1cc(/C=C/C(=O)OC(C)(C)C)c2ccccc21`, the inhibition is 85%.

The next test concerns Glycine max. Description: Inhibition of soybean lipoxygenase assessed as conversion of sodium linoleate to 13-hydroperoxylinoleate at 100 uM.
Details: not given
An outline of the steps: as §1
Take `COc1ccc(NC(=O)c2cn(C(=O)/C=C/c3cc(OC)c(OC)cc3OC)c3ccccc23)c(OC)c1`: the inhibition stood at 69%.

Regarding `O=C(O)/C=C/C(=O)n1cc(C(=O)Nc2cccc([N+](=O)[O-])c2)c2ccccc21`, the inhibition amounted to 26%.

For the molecule `COc1cc(OC)c(OC)cc1/C=C/C(=O)n1cc(/C=C/C(=O)OC(C)(C)C)c2ccccc21`, the inhibition is 85%.

`CC(C)(C)OC(=O)/C=C1/c2ccccc2-c2c(NC(=O)/C=C/c3ccc4c(c3)OCO4)cccc21`: the inhibition worked out at 43%.

Consider `COc1cc(NC(=O)c2cn(C(=O)CCC(=O)O)c3ccccc23)cc(OC)c1OC`, for which the inhibition is 10%.

Take `COc1cc(NC(=O)c2cn(C(=O)/C=C/C(=O)O)c3ccccc23)cc(OC)c1OC`: the inhibition is 57%.

On to `COc1cc(OC)c(OC)cc1/C=C/C(=O)n1ccc(/C(C)=C/C(=O)OC(C)(C)C)c1`, for which the inhibition stood at 39%.

As for `COc1cc(NC(=O)c2cn(C(=O)/C=C\C(=O)O)c3ccccc23)cc(OC)c1OC`, the inhibition was found to be 42%.

For `COc1cc(C)c(/C=C/C(C)=C/C=C/C(C)=C/C(=O)O)c(C)c1C` [ACITRETIN], the inhibition amounted to 1%.

A further test has as its system Rattus norvegicus. Description: Antiinflammatory activity in Fisher 344 rat assessed as inhibition of carrageenan-induced paw edema at 0.01 mmol/Kg, ip administered simultaneously with carrageenan measured after 3.5 hrs relative to control. The class given is functional. As to conditions: Fisher 344, ip. An outline of the steps:
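Fischer-344 rats of both sexes (pregnant females excluded), 6–15 per group. Oedema induced in right hind paw by intradermal 0.1 ml 2% carrageenan in water. Compounds suspended in water with a few drops Tween 80, given ip at carrageenan injection. Rats killed at 3.5 h. Injected minus uninjected paw weight compared with water-treated controls as % inhibition. Mean of two experiments.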
In general terms: The carrageenan paw model is a standard test of acute inflammation.
A word on the inhibition in vivo: it is the drop in the measured response relative to a control, in per cent. For `COc1ccc2c(c1)c(CC(=O)O)c(C)n2C(=O)c1ccc(Cl)cc1` [INDOMETHACIN], the inhibition in vivo at 10 µmol/kg worked out at 47%.

As for `COc1ccc(NC(=O)c2cn(C(=O)/C=C/C(=O)O)c3ccccc23)c(OC)c1`, the inhibition in vivo at 10 µmol/kg was 46%.

In the case of `COc1ccc(NC(=O)c2cn(C(=O)/C=C/C(=O)OC(C)(C)C)c3ccccc23)c(OC)c1`, the inhibition in vivo at 10 µmol/kg came out at 58.6%.

`O=C(O)/C=C/c1cn(C(=O)/C=C/c2ccc3c(c2)OCO3)c2ccccc12`: the inhibition in vivo at 10 µmol/kg is 34%.

Turning to `COc1cc(OC)c(C2CC(=O)n3c2c(/C=C/C(=O)O)c2ccccc23)cc1OC` (stereo not given), the inhibition in vivo at 10 µmol/kg came to 9%.

Turning to `COc1cc(C)c(/C=C/C(C)=C/C=C/C(C)=C/C(=O)O)c(C)c1C` [ACITRETIN], the inhibition in vivo at 10 µmol/kg came to 63%.

Test system in the next test: not listed separately
Description: Antioxidant activity assessed as inhibition of AAPH-induced lipid peroxidation at 100 uM. Type of test: functional.
Details: not given
An outline of the steps:
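Run at 37 °C in 0.05 M phosphate buffer pH 7.4 with 10 μL of 16 mM sodium linoleate (stock), compound in DMSO (10 μL). Oxidation started in air by 50 μL of 40 mM AAPH (stock). Conjugated diene formation followed as rising absorbance at 234 nm. Controls carried the same DMSO level. At least triplicate.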
In the case of `COc1ccc(NC(=O)c2cn(C(=O)/C=C/c3cc(OC)c(OC)cc3OC)c3ccccc23)c(OC)c1`, the inhibition stood at 42%.

With `O=C(O)/C=C/C(=O)n1cc(C(=O)Nc2cccc([N+](=O)[O-])c2)c2ccccc21`, the inhibition was 94%.

Turning to `Cc1c(C)c2c(c(C)c1O)CCC(C)(C(=O)O)O2` (stereo not given), the inhibition was 63%.

With `COc1ccc(NC(=O)c2cn(C(=O)/C=C/C(=O)O)c3ccccc23)c(OC)c1`, the inhibition came out at 77%.

Regarding `COc1cc(OC)c(OC)cc1/C=C/C(=O)n1cc(/C=C/C(=O)OC(C)(C)C)c2ccccc21`, the inhibition was 80%.

Consider `COc1ccc(NC(=O)c2cn(C(=O)/C=C/C(=O)OC(C)(C)C)c3ccccc23)c(OC)c1`, for which the inhibition turned out to be 68%.

Take `CC(C)(C)OC(=O)/C=C1/c2ccccc2-c2c(NC(=O)/C=C/c3ccc4c(c3)OCO4)cccc21`: the inhibition came out at 49%.

As to `O=C(O)/C=C/c1cn(C(=O)/C=C/c2ccc3c(c2)OCO3)c2ccccc12`, the inhibition was 22%.

`COc1cc(NC(=O)c2cn(C(=O)CCC(=O)O)c3ccccc23)cc(OC)c1OC`: the inhibition worked out at 34%.

On to `COc1cc(NC(=O)c2cn(C(=O)/C=C/C(=O)O)c3ccccc23)cc(OC)c1OC`, for which the inhibition was determined as 64%.

On to `COc1cc(OC)c(OC)cc1/C=C/C(=O)n1ccc(/C(C)=C/C(=O)OC(C)(C)C)c1`, for which the inhibition amounted to 46%.

On to `O=C(O)/C=C/C(=O)n1cc(C(=O)Nc2ccccc2)c2ccccc21`, for which the inhibition came out at 85%.

As for `COc1cc(OC)c(C2CC(=O)n3c2c(/C=C/C(=O)O)c2ccccc23)cc1OC` (stereo not given), the inhibition turned out to be 57%.

`COc1cc(NC(=O)c2cn(C(=O)/C=C\C(=O)O)c3ccccc23)cc(OC)c1OC`: the inhibition was 8%.

As to `O=C(O)/C=C/c1ccc(O)c(O)c1` [CAFFEIC ACID], the inhibition is 17.5%.

Consider `COc1cc(C)c(/C=C/C(C)=C/C=C/C(C)=C/C(=O)O)c(C)c1C` [ACITRETIN], for which the inhibition amounted to 85%.

`CC(C)(C)OC(=O)/C=C/c1cn(C(=O)/C=C/c2ccc3c(c2)OCO3)c2ccccc12`: the inhibition came out at 95%.

In another test the test system is Radical scavenging activity. The test can be described thus: Antioxidant activity assessed as DPPH radical scavenging activity at 100 uM after 60 mins by spectrophotometry. The class given is functional.
Details: not given
An outline of the steps:
(§2)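 DPPH at 0.05 mM in absolute ethanol mixed with an equal volume of compound in DMSO. Mixture shaken and left 20 or 60 min. Absorbance read at 517 nm to give percent activity. Three replicates averaged.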
(DPPH is a stable violet radical that fades when it is reduced.)
With `CC(C)(C)OC(=O)/C=C1/c2ccccc2-c2c(NC(=O)/C=C/c3ccc4c(c3)OCO4)cccc21`, the Activity is 6%.

Regarding `CC(Cc1ccc(O)c(O)c1)C(C)Cc1ccc(O)c(O)c1` (stereo not given), the Activity came to 83%.

Another test deals with Glycine max. Description: Inhibition of soybean lipoxygenase assessed as conversion of sodium linoleate to 13-hydroperoxylinoleate at 10 uM.
Details: not given
An outline of the steps: as §1
Consider `COc1cc(OC)c(OC)cc1/C=C/C(=O)n1cc(/C=C/C(=O)OC(C)(C)C)c2ccccc21`, for which the inhibition stood at 0%.

A further test concerns Radical scavenging activity. Description: Antioxidant activity assessed as DPPH radical scavenging activity at 100 uM after 20 mins by spectrophotometry. The class given is functional.
Details: not given
An outline of the steps: as §2
In the case of `COc1ccc(NC(=O)c2cn(C(=O)/C=C/c3cc(OC)c(OC)cc3OC)c3ccccc23)c(OC)c1`, the Activity was determined as 5%.

Take `O=C(O)/C=C/C(=O)n1cc(C(=O)Nc2cccc([N+](=O)[O-])c2)c2ccccc21`: the result was inactive.

For the molecule `COc1ccc(NC(=O)c2cn(C(=O)/C=C/C(=O)O)c3ccccc23)c(OC)c1`, the Activity turned out to be 10%.

Consider `COc1cc(OC)c(OC)cc1/C=C/C(=O)n1cc(/C=C/C(=O)OC(C)(C)C)c2ccccc21`, for which the Activity turned out to be 8.3%.

`COc1ccc(NC(=O)c2cn(C(=O)/C=C/C(=O)OC(C)(C)C)c3ccccc23)c(OC)c1`: the Activity is 5%.

Turning to `CC(C)(C)OC(=O)/C=C1/c2ccccc2-c2c(NC(=O)/C=C/c3ccc4c(c3)OCO4)cccc21`, the outcome was inactive.

Turning to `O=C(O)/C=C/c1cn(C(=O)/C=C/c2ccc3c(c2)OCO3)c2ccccc12`, the Activity was determined as 21%.

Regarding `CC(Cc1ccc(O)c(O)c1)C(C)Cc1ccc(O)c(O)c1` (stereo not given), the Activity came to 81%.

Turning to `COc1cc(NC(=O)c2cn(C(=O)CCC(=O)O)c3ccccc23)cc(OC)c1OC`, the Activity is 12.5%.

In the case of `COc1cc(NC(=O)c2cn(C(=O)/C=C/C(=O)O)c3ccccc23)cc(OC)c1OC`, the Activity was found to be 26%.

As to `COc1cc(OC)c(OC)cc1/C=C/C(=O)n1ccc(/C(C)=C/C(=O)OC(C)(C)C)c1`, the Activity was found to be 8%.

For `O=C(O)/C=C/C(=O)n1cc(C(=O)Nc2ccccc2)c2ccccc21`, the Activity was 1%.

As for `COc1cc(OC)c(C2CC(=O)n3c2c(/C=C/C(=O)O)c2ccccc23)cc1OC` (stereo not given), the Activity amounted to 12%.

For `COc1cc(NC(=O)c2cn(C(=O)/C=C\C(=O)O)c3ccccc23)cc(OC)c1OC`, the Activity is 2%.

As to `O=C(O)/C=C/c1ccc(O)c(O)c1` [CAFFEIC ACID], the Activity is 5.5%.

With `COc1cc(C)c(/C=C/C(C)=C/C=C/C(C)=C/C(=O)O)c(C)c1C` [ACITRETIN], the outcome was inactive.

Turning to `CC(C)(C)OC(=O)/C=C/c1cn(C(=O)/C=C/c2ccc3c(c2)OCO3)c2ccccc12`, the Activity is 13%.

The record behind these values is ChEMBL document CHEMBL1154722, “Syntheses and evaluation of the antioxidant activity of acitretin analogs with amide bond(s) in the polyene spacer” (Eur J Med Chem, 2010).
